SENP8 block-1 = SENP8 protease inhibitors, primary screen, biochemical, luminescence; purified SENP8, Z-RLRGG-aminoluciferin cleavage; AID 2540, 2010; Sentrin-specific protease 8 (Homo sapiens), Q96LD8; inhibition, % at 10 µM; hit rate 1.2% among 330,000; in the data active = inhibition above about 50%
SENP8 block-2 = human SENP8 protease inhibitors, primary screen, biochemical, fluorescence, Nedd8 protein substrate, uHTS | Sentrin-specific protease 8 (Homo sapiens), Q96LD8 | inhibition, % at 20 µM | hit rate 0.64% among 360,000 | recombinant SENP8; in the data active = inhibition mostly above about 40%, no sharp cut-off; inactive = mostly below about 27%
SENP6 block = SENP6 protease inhibitors, primary screen, biochemical, luminescence, uHTS; Sentrin-specific protease 6 (Homo sapiens), Q9GZR1; Recombinant SENP6 catalytic domain, aminoluciferin luminescence; inhibition, % at 10 µM; hit rate 1.8% among 330,000; AID 2599, 2010;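 active = inhibition above about 50% at the single tested dose, limit read from the data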;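 also: plate controls were DMSO wells with enzyme for no effect and DMSO wells lacking enzyme for full effect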
Apaf1 inhib = inhibitors of human Apaf-1 apoptosome, primary screen, biochemical, DEVD-Rh110 fluorescence, uHTS. inhibition, % at 20 µM. reconstituted apoptosome caspase-3 activity. hit rate 0.71% among 330,000; active = inhibition of at least 40% at 20 µM;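 also: plate controls were DMSO wells for no effect and DEVD-CHO caspase inhibitor wells for full effect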
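Material: reconstituted apoptosome with Apaf-1, cytochrome c, caspase-9, procaspase-3, dATP; medium: pH 7.5 Hepes buffer with CHAPS, BSA, DTT; also added: cytochrome c and DEVD-Rh110 substrate; timing: 30 min plus 50 min, RT; signal: Rh110 fluorescence intensity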
UBC13 polyUb = UBC13 polyubiquitin chain formation inhibitors, primary screen, biochemical, TR-FRET, uHTS; inhibition, % at 20 µM; hit rate 0.47% among 330,000; AID 485273, 2010; in the data active = inhibition above about 45%, passing the limit was not always enough
SENP7 inh = SENP7 protease inhibitors, primary screen, biochemical, luminescence, uHTS; recombinant SENP7, Z-RLRGG-aminoluciferin luminescence, 40 min; inhibition, % at 5 µM; hit rate 1.5% among 330,000;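 active = inhibition above about 50% at the single test dose, limit read from the data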;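 also: plate controls were DMSO with enzyme for no effect and no enzyme buffer wells for full effect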
SENP8 conf = human SENP8 protease inhibitors, confirmation, biochemical, Nedd8 protein substrate, single concentration; hit rate 15% among 1,400; purified SENP8, Nedd8-AMC/pro-Nedd8 cleavage fluorescence, 30 min; AID 624319, 2012; shares compounds with SENP8 block-2; inhibition, % at 25 µM; in the data active = inhibition mostly above about 39%, no sharp cut-off; inactive = mostly below about 34%
The depositor's hits bear a star. The list is not random: actives were taken first. Their share in the collection is about 3%.

Oc1ccc(/C=N/N=C/c2ccc(O)c(O)c2)cc1O was read as SENP8 block-1 2, SENP8 block-2 39, SENP6 block 6, Apaf1 inhib -5, UBC13 polyUb -11 and SENP7 inh 2.
For Cc1ccc(C2=N/C(=C\c3cccs3)C(=O)N2Nc2ccccc2)cc1 the results were SENP8 block-1 4, SENP8 block-2 42*, SENP6 block -1, Apaf1 inhib 13, UBC13 polyUb -14, SENP7 inh -4 and SENP8 conf 31.
CCOc1ccc(NC(=S)Nc2cc(OC)c(Cl)cc2OC)cc1 was read as SENP8 block-1 1, SENP8 block-2 44*, SENP6 block 11, Apaf1 inhib -5, UBC13 polyUb 8, SENP7 inh 9 and SENP8 conf 7.
Screening CC1(C(=O)Nc2ccc3c(c2)OCCO3)CCN1Cc1ccc2ccccc2c1 (centres undefined) returned SENP8 block-2 40* and SENP8 conf -12.
For N#Cc1ncc(C(F)(F)F)cc1Sc1ccc(N)cc1 the results were SENP8 block-1 4, SENP8 block-2 45*, SENP6 block -11, Apaf1 inhib 1, UBC13 polyUb 16, SENP7 inh 5 and SENP8 conf 24.
Cc1cc(C)nc(NC(=NCCc2c[nH]c3ccccc23)NC(=O)C(C)(C)C)n1 was read as SENP8 block-1 -3, SENP8 block-2 46*, SENP6 block -16, Apaf1 inhib 13, UBC13 polyUb 17, SENP7 inh 11 and SENP8 conf 20.
Screening CCCCCCN1C=CC=C/C1=C\C=C(C#N)C#N returned SENP8 block-1 -5, SENP8 block-2 43*, SENP6 block -7, Apaf1 inhib 0, UBC13 polyUb -44, SENP7 inh -9 and SENP8 conf 29.
Screening CCCNC(=O)C1(C)CCCN(Cc2ccccc2-c2ccccc2)C1 (centres undefined) returned SENP8 block-2 9.
Screening CCOC(=O)c1ccc(N2NC(=O)/C(=C/c3ccc(OC(=O)c4ccco4)c(OC)c3)C2=O)cc1 returned SENP8 block-1 -12, SENP6 block -18, Apaf1 inhib 12, UBC13 polyUb -20 and SENP7 inh -1.
`COC(=O)c1c(NC(=O)c2ccc(C)o2)sc2c1CCCCC2` gave SENP8 block-1 -12, SENP8 block-2 -294, SENP6 block -19, Apaf1 inhib 17, UBC13 polyUb -3 and SENP7 inh -4.
Screening CCOc1cc(/C=C2/SC(=Nc3ccccc3)N(Cc3cccnc3)C2=O)ccc1OCC#N returned SENP8 block-1 4, SENP8 block-2 40*, SENP6 block -21, Apaf1 inhib 20, UBC13 polyUb 0, SENP7 inh 0 and SENP8 conf 15.
Screening O=C(Nc1cccnc1)c1ccccc1Oc1ccccc1 returned SENP8 block-1 3, SENP8 block-2 27, SENP6 block -11, Apaf1 inhib 11, UBC13 polyUb -3 and SENP7 inh 0.
CC(=O)Nc1ccc(CNc2nc3cc(-c4ccsc4)sc3c(=O)n2C)cc1 was read as SENP8 block-2 -115.
CC(C)CNc1ncnc2c1ncn2[C@H]1CN(C2CCCC2)C[C@@H](CO)O1 was read as SENP8 block-2 13.
Screening CC(C)(C)c1ccc(OCC(=O)N2CCN(C=O)CC2)cc1 returned SENP8 block-1 -8, SENP8 block-2 44*, SENP6 block 7, Apaf1 inhib -21, UBC13 polyUb 6, SENP7 inh 4 and SENP8 conf 14.
`Cc1nnc(N/N=C/c2ccccc2F)n1N` gave SENP8 block-1 -9, SENP8 block-2 19, SENP6 block -5, Apaf1 inhib -2, UBC13 polyUb -7 and SENP7 inh -1.
For CCc1ccc(C#CC2=CC(=O)CC(C)(C)C2)cc1 the results were SENP8 block-2 28.
Screening Cc1ccc(NC(=O)NNS(=O)(=O)c2ccc(Br)cc2)cc1 returned SENP8 block-1 2, SENP8 block-2 24, SENP6 block -17, Apaf1 inhib 3, UBC13 polyUb -2 and SENP7 inh 4.
For CC(C)[C@H](N)C(=O)N[C@H]1CCC2C3CC=C4C[C@@H](O)CC[C@]4(C)C3CC[C@@]21C (some centres undefined) the results were SENP8 block-2 8.
Screening Cc1ccc(NNC(N)=S)cc1Cl returned SENP8 block-1 -7, SENP8 block-2 60*, SENP6 block -2, Apaf1 inhib 5, UBC13 polyUb -14, SENP7 inh -5 and SENP8 conf 17.
CCCNC(=O)c1cc(C2CCCN(C(=O)c3ccc(OC)cc3)C2)on1 (centres undefined) was read as SENP8 block-2 9.
Screening O=C(COC(=O)c1ccc(F)cc1F)Nc1ccc2c(c1)OCO2 returned SENP8 block-2 12.
Screening CN(C)/N=C/c1ccc([N+](=O)[O-])cc1[N+](=O)[O-] returned SENP8 block-1 -5, SENP8 block-2 20, SENP6 block -23, Apaf1 inhib -1, UBC13 polyUb -9 and SENP7 inh 7.
Screening NC(=O)CC(NC(=O)c1ccccc1)c1ccc(NC2CCCCC2)c([N+](=O)[O-])c1 (centres undefined) returned SENP8 block-1 -10, SENP8 block-2 43*, SENP6 block -16, Apaf1 inhib 23, UBC13 polyUb -92, SENP7 inh 9 and SENP8 conf 18.
Screening O=C1Cc2ccccc2C(=O)N1 returned SENP8 block-2 81* and SENP8 conf 84*.
Screening Cn1cc(Cc2ccc(C(=O)N3CCOCC3)cn2)c2ccccc21 returned SENP8 block-2 -1.
For COc1ccc(NC(=O)COc2ccc(/C=C/c3cc[n+](C)cc3)cc2OC)cc1 the results were SENP8 block-1 4, SENP8 block-2 -274, SENP6 block 10, Apaf1 inhib 1, UBC13 polyUb 2 and SENP7 inh 1.
Screening COc1cc(OC)c(C=CC(=O)c2ccccc2O)c(OC)c1 returned SENP8 block-2 42* and SENP8 conf 13.
